Experimental data taken from ChEMBL document CHEMBL5653631, “A Potent and Selective ULK1 Inhibitor Suppresses Autophagy and Sensitizes Cancer Cells to Nutrient Stress” (iScience, 2018).
Blank lines part the entries; values can stand above or below the compound they belong to.

Experiments:
[1] = target: Maternal embryonic leucine zipper kinase (Homo sapiens) (UniProt Q14680); assay: Inhibition of human recombinant MELK at 500 nM in presence of ATP by radiometric assay relative to control
[2] = target: Serine/threonine-protein kinase WNK2 (Homo sapiens) (UniProt Q9Y3S1); assay: Inhibition of human recombinant Wnk2 at 500 nM in presence of ATP by radiometric assay relative to control
[3] = target: T1, Serine/threonine-protein kinase Nek9 (Homo sapiens) (UniProt Q8TD19); assay: Inhibition of human recombinant NEK9 at 500 nM related to control ULK1
T1 sequence (whole entry): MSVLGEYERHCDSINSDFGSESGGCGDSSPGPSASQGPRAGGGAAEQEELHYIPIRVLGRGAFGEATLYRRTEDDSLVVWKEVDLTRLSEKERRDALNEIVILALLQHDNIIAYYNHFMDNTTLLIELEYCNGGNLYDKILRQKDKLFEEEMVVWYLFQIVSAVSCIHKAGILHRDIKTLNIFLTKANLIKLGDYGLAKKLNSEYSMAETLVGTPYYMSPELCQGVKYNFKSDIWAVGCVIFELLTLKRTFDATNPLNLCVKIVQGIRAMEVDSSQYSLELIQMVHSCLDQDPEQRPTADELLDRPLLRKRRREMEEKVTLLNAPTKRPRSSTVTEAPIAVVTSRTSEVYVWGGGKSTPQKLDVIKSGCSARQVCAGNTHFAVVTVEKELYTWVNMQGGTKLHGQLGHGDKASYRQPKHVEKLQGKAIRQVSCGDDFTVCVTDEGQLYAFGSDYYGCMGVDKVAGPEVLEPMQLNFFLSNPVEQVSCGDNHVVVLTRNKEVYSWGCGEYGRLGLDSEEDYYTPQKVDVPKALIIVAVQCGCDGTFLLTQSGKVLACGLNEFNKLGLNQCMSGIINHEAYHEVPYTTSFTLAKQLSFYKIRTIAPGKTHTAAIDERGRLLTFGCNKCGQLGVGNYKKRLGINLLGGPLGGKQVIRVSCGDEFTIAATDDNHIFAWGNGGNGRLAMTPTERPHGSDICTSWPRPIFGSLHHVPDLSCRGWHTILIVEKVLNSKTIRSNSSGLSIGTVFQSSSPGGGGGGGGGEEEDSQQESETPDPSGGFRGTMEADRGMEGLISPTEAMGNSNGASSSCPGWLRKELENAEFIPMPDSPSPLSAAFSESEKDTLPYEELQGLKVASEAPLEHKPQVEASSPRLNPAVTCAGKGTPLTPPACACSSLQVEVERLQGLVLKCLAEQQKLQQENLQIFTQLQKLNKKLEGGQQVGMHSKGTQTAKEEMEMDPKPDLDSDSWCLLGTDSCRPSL

[4] = target: Serine/threonine-protein kinase PRP4 homolog (Homo sapiens) (UniProt Q13523); assay: Inhibition of human recombinant PRP4 at 15 nM in presence of ATP by radiometric assay relative to control
Sequence of Serine/threonine-protein kinase PRP4 homolog (Homo sapiens) (Q13523 whole entry): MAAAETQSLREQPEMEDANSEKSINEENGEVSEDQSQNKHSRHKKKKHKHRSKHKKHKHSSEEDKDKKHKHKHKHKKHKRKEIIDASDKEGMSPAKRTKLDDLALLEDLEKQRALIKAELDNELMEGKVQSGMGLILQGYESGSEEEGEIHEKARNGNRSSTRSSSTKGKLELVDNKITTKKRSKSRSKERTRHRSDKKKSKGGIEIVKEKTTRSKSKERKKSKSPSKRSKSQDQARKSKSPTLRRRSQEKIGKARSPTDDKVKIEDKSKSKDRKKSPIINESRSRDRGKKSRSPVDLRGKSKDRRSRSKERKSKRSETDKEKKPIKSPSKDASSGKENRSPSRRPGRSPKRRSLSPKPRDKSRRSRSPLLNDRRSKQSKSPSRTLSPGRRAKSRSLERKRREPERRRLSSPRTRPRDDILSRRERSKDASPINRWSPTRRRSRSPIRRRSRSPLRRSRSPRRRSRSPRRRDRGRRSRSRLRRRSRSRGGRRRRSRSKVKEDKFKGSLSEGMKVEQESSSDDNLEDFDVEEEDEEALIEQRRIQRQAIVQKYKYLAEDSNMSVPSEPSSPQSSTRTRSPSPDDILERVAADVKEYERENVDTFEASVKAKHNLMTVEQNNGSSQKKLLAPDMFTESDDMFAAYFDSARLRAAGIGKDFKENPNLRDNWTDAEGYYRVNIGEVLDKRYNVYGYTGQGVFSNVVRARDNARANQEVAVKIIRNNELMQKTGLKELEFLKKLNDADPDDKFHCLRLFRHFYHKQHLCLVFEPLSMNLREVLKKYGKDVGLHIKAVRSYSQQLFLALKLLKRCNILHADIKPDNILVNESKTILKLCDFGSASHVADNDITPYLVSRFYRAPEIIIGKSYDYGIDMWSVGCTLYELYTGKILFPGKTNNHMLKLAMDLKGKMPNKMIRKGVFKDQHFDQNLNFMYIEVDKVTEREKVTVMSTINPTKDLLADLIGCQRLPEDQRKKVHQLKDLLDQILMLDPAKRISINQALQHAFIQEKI

[5] = target: Serine/threonine-protein kinase PAK 6 (Homo sapiens) (UniProt Q9NQU5); assay: Inhibition of human recombinant PAK6 at 15 nM related to control ULK1
Sequence of Serine/threonine-protein kinase PAK 6 (Homo sapiens) (Q9NQU5 whole entry, looked up): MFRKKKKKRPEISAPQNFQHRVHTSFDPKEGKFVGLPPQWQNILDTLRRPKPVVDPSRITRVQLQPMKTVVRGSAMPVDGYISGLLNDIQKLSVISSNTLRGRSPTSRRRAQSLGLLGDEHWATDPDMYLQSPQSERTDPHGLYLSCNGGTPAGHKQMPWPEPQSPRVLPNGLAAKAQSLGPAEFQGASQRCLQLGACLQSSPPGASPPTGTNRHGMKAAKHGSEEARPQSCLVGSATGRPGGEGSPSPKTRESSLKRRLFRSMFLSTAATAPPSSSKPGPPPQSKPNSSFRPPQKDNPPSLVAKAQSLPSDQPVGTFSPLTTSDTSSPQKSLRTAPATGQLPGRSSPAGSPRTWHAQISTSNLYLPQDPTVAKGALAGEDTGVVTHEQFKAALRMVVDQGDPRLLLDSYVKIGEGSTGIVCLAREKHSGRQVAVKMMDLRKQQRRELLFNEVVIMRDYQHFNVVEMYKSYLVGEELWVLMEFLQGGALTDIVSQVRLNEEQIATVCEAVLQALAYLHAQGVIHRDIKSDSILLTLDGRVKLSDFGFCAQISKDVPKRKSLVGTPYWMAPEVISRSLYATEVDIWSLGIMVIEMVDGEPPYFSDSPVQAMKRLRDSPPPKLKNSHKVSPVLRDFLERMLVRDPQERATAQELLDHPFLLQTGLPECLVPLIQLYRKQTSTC

[6] = target: Serine/threonine-protein kinase D2 (Homo sapiens) (UniProt Q9BZL6); assay: Inhibition of human recombinant PKD2 at 15 nM in presence of ATP by radiometric assay relative to control
[7] = target: Aurora kinase B (Homo sapiens) (UniProt Q96GD4); assay: Inhibition of human recombinant AurB at 40 nM in presence of ATP by radiometric assay relative to control
Sequence of Aurora kinase B (Homo sapiens) (Q96GD4 whole entry): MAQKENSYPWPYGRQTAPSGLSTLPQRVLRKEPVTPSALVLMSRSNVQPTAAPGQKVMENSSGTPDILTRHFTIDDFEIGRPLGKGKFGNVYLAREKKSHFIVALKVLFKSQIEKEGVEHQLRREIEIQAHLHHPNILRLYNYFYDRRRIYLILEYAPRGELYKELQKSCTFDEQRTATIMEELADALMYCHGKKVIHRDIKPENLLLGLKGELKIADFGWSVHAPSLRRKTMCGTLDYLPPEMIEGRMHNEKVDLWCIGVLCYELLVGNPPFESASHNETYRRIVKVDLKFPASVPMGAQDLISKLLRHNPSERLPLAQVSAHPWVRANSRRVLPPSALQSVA
How it was run: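 Part of a radiometric in vitro activity panel of 327 recombinant human kinases. Each kinase was tested in duplicate at one inhibitor concentration. Activity remaining was expressed as a percentage of the vehicle control, and percent inhibition was taken as 100 minus that value.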

[8] = target: T2, Dual specificity tyrosine-phosphorylation-regulated kinase 3 (Homo sapiens) (UniProt O43781); assay: Inhibition of human recombinant DYRK3 at 40 nM in presence of ATP by radiometric assay relative to control
T2 sequence (whole entry): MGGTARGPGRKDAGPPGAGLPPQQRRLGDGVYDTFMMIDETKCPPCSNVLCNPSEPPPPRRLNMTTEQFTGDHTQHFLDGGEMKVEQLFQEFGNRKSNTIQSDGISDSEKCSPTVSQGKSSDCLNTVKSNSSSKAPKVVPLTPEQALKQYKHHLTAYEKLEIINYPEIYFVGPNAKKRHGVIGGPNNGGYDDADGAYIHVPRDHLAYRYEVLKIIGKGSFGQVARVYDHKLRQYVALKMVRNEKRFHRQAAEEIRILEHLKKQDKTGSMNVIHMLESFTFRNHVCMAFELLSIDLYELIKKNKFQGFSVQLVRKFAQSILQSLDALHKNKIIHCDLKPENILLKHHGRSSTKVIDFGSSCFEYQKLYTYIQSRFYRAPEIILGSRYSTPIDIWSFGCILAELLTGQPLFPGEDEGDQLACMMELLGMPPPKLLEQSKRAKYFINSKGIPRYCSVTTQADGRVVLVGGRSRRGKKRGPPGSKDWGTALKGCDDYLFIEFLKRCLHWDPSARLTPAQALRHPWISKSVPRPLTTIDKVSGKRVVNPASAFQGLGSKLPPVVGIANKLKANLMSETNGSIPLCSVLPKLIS

[9] = target: Serine/threonine-protein kinase mTOR (Homo sapiens) (UniProt P42345); assay: Inhibition of human recombinant FRAP at 40 nM in presence of ATP by radiometric assay relative to control
[10] = target: T3, Testis-specific serine/threonine-protein kinase 2 (Homo sapiens) (UniProt Q96PF2); assay: Inhibition of human recombinant TSSK2 at 40 nM in presence of ATP by radiometric assay relative to control
T3 sequence (whole entry): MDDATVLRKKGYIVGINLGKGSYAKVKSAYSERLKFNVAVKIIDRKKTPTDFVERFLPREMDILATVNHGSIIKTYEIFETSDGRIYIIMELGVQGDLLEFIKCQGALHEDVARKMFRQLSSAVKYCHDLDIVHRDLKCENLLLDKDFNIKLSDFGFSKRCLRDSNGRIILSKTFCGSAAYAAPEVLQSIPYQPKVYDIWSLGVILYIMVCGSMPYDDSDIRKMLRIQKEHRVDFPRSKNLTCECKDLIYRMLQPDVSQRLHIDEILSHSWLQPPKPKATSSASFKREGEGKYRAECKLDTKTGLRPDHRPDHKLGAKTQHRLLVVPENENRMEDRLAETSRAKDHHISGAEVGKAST

[11] = target: Tyrosine-protein kinase BTK (Homo sapiens) (UniProt Q06187); assay: Inhibition of human recombinant BTK at 40 nM related to control ULK1
Sequence of Tyrosine-protein kinase BTK (Homo sapiens) (Q06187 whole entry): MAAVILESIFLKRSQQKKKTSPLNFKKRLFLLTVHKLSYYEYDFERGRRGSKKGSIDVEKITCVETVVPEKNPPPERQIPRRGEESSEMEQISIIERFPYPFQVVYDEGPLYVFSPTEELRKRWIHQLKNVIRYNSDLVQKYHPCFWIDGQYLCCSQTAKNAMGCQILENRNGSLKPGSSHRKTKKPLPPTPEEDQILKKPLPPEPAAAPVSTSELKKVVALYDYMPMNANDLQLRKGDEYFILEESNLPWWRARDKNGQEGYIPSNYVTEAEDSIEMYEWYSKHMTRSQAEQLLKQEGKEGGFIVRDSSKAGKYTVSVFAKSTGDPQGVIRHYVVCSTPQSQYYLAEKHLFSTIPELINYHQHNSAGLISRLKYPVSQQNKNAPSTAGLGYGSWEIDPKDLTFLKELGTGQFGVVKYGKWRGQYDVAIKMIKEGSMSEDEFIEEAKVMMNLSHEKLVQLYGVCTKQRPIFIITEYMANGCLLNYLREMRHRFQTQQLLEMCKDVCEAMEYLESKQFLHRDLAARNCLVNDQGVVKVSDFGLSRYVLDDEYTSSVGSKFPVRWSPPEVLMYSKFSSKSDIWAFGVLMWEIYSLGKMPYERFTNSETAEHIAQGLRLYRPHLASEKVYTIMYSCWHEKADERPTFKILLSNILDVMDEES

[12] = target: Insulin-like growth factor 1 receptor (Homo sapiens) (UniProt P08069); assay: Inhibition of human recombinant IGF1R at 40 nM related to control ULK1
Sequence of Insulin-like growth factor 1 receptor (Homo sapiens) (P08069 31-736 limits assumed): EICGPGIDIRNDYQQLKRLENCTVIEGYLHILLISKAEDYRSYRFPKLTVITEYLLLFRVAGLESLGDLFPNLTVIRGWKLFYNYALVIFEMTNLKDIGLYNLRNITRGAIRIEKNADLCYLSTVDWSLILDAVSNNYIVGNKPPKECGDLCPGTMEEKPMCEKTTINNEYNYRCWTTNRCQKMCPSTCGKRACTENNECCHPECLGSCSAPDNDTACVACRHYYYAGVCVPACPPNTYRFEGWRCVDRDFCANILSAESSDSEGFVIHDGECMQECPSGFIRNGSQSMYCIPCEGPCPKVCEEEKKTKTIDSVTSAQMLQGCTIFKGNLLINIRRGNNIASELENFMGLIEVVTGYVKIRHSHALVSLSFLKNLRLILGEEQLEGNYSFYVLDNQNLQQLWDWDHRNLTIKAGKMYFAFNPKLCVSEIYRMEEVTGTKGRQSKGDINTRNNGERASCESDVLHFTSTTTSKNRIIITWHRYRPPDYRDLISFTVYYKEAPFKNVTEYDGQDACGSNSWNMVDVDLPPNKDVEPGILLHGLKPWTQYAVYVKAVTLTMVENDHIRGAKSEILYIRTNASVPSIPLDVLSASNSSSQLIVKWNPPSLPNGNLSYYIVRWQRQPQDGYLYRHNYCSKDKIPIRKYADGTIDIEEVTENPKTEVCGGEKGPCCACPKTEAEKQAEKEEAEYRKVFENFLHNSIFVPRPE
Sequence of Insulin-like growth factor 1 receptor (Homo sapiens) (P08069 741-1367 limits assumed): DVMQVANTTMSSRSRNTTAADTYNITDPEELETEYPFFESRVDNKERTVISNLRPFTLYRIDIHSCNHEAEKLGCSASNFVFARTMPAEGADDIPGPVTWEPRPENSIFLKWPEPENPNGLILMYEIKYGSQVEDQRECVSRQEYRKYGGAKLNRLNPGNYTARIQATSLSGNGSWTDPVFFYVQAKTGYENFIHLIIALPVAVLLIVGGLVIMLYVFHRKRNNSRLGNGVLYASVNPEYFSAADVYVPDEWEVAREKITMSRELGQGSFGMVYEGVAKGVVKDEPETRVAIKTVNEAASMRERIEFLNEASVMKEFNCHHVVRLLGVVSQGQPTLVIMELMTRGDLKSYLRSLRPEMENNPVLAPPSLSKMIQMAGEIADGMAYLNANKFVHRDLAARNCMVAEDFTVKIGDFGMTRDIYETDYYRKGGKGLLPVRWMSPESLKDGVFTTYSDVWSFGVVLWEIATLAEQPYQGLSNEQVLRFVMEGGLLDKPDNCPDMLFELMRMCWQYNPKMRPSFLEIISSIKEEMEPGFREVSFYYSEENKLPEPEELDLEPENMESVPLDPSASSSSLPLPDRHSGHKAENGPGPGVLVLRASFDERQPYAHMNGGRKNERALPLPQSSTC

[13] = target: Serine/threonine-protein kinase 24 (Homo sapiens) (UniProt Q9Y6E0); assay: Inhibition of human recombinant MST3 at 40 nM related to control ULK1
[14] = target: Protein kinase C theta type (Homo sapiens) (UniProt Q04759); assay: Inhibition of human recombinant PKCt at 40 nM related to control ULK1

Sequence of Maternal embryonic leucine zipper kinase (Homo sapiens) (Q14680 whole entry, looked up): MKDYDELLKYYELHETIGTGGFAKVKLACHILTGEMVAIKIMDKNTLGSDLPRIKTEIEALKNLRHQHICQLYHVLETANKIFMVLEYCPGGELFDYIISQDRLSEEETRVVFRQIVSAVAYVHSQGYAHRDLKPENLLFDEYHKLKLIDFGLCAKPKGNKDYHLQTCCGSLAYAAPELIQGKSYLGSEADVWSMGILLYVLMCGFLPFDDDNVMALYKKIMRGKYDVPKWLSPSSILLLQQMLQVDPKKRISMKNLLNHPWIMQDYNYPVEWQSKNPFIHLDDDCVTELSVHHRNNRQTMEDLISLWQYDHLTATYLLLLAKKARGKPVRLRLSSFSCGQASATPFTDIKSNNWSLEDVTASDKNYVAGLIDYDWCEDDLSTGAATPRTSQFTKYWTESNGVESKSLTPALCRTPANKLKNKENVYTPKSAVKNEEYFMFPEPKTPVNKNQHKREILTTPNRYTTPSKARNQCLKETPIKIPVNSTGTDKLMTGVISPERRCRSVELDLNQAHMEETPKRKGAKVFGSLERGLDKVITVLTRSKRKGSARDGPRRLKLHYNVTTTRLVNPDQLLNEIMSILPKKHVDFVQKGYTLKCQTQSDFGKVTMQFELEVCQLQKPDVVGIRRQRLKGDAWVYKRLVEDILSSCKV

- inhibition [1]: 0%
- inhibition [2]: 1%
Compound: CNC(=O)c1ccccc1Oc1nc(Nc2cc(OC)c(OC)c(OC)c2)ncc1Br
- fold change (FC) [3]: 0

- inhibition [4]: 6%
- fold change (FC) [5]: 0
- inhibition [6]: 0%
Compound: CC(C)[C@H](NC(=O)c1cc(-c2cnn3cc(-c4ccc(OCCN5CCCCC5)cc4)cnc23)cs1)C(F)(F)F

- inhibition [7]: 49%
- inhibition [8]: 30%
- inhibition [9]: 0%
- inhibition [10]: 0%
- fold change (FC) [11]: 0
- fold change (FC) [12]: 0
- fold change (FC) [13]: 0.27
- fold change (FC) [14]: 0
Compound: O=C(N[C@@H](C1CC1)C(F)(F)F)c1cc(-c2cnn3cc(-c4ccc(F)cc4)cnc23)cs1
